Reference: ChEMBL document CHEMBL4428107 (Bioorg Med Chem, 2016)

What was measured:
Histone deacetylase 2 = Histone deacetylase 2 (Homo sapiens, UniProt Q92769); assay: Inhibition of full length recombinant human HDAC2 expressed in baculovirus expression system using fluorogenic peptide RHKK(Ac) as substrate by fluorescence assay
HCT-116 = assay: Antiproliferative activity against human HCT116 cells assessed as reduction in cell viability after 72 hrs by MTS-PMS assay; assay type: functional; details: Homo sapiens, HCT-116, 72 h
Procedure, shortened: (§1)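 MTS-PMS viability test. Cells were seeded at 3,000/well and left 24 h at 37 °C, 5% CO2, then exposed to compound for 72 h. Screening was at 50 μM for HCT116 and MCF-7 and […], with final DMSO ≤1%. MTS:PMS was mixed 20:1, added for 3 h, and absorbance read at 490 nm. At least two independent runs were done, each in triplicate.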

MCF7 = assay: Antiproliferative activity against human MCF7 cells assessed as reduction in cell viability after 72 hrs by MTS-PMS assay; details: MCF7, 72 h
MDA-MB-231 = assay: Antiproliferative activity against human MDA-MB-231 cells assessed as reduction in cell viability after 72 hrs by MTS-PMS assay; assay type: functional; details: MDA-MB-231, 72 h; procedure, shortened: as §1
MOLT-4 = assay: Antiproliferative activity against human MOLT4 cells assessed as reduction in cell viability after 70 hrs by Quanti-blue assay; assay type: functional; details: Homo sapiens, MOLT-4, 70 h
Procedure, shortened: (§2)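 Quanti-Blue viability kit. HuT-78 and Molt-4 cells were grown in RPMI-1640 and seeded at 10^5 cells/mL. Compounds were screened at 50 μM for 70 h, with detection reagent present for the final 2 h. Fluorescence was read at ex 530/em 590 nm. IC50 from dose-response came from linear regression. Three independent runs.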

HuT78 = assay: Antiproliferative activity against human HUT78 cells assessed as reduction in cell viability after 70 hrs by Quanti-blue assay; assay type: functional; details: Homo sapiens, HuT78, 70 h; procedure, shortened: as §2
[1] = Antiproliferative activity against human PBMC assessed as reduction in cell viability after 70 hrs by Quanti-blue assay; assay type: cell-based
Procedure, shortened: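 QB fluorescence viability assay; hPBMCs purified by density centrifugation from purchased human blood, stored frozen, resuspended in RPMI-1640 with 10% heat-inactivated FBS, HEPES, pyruvate, non-essential amino acids and BME; seeded at 10^6 cells/mL. Compounds at 50 μM, 70 h plus 2 h with detection reagent; λex 530/λem 590 nm. Three independent repeats.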

[2] = Immunomodulatory activity in human TALL-104 cells assessed as effect on degranulation by measuring augmentation of CD3-stimulated anti-LAMP fluorescence at 100 uM preincubated for 30 mins followed by anti-LAMP addition and incubated for 50 mins in the dark by flow cytometric analysis relative to control; assay type: functional

Sequence of Histone deacetylase 2 (Q92769 whole entry): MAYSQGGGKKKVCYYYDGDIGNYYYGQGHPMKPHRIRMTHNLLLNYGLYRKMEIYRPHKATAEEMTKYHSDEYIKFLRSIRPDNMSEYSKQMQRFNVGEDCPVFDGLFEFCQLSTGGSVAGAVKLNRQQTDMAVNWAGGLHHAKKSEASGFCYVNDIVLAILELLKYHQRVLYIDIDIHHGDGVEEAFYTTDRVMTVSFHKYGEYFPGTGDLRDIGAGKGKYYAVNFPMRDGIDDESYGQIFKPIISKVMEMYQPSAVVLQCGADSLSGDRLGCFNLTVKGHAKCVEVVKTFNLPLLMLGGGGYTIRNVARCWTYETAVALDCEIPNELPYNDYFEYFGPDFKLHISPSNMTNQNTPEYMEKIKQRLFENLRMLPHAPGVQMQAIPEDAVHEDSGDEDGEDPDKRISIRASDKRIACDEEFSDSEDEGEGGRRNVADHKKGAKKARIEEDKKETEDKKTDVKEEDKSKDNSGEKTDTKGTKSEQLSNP

Row | Structure (SMILES) | IC50 (Histone deacetylase 2) [µM] | GI50 (HCT-116) [µM] | GI50 (MCF7) [µM] | GI50 (MDA-MB-231) [µM] | GI50 (MOLT-4) [µM] | GI50 (HuT78) [µM] | GI50 at 70 h [1] [µM] | Activity [2] [%]
1 | CCOC(=O)NCCCC(=O)NCCc1cccc(Cl)c1 | > 1 | > 50 | > 50 | > 50 | > 50 | > 50 | > 50 | 75
2 | CC(=O)SCCC(=O)NCCCC(=O)NCCc1ccccc1 | > 1 | > 50 | > 50 | > 50 | > 50 | > 50 | > 50 | 77
3 | COc1cccc2c1C(=O)c1c(O)c3c(c(O)c1C2=O)C[C@@](O)(C(=O)CO)C[C@@H]3O[C@H]1C[C@H](N)[C@H](O)[C@H](C)O1 [DOXORUBICIN] |  | 21.4 |  | 10.7 |  |  |  | 
4 | CCOC(=O)NCCCC(=O)OCCc1ccccc1 | > 1 | > 50 | > 50 | > 50 | > 50 | > 50 | > 50 | 88
5 | COC(=O)NCCCC(=O)NCCc1ccccc1 | > 1 | > 50 | > 50 | > 50 | > 50 | > 50 | > 50 | 81
6 | CC(C)(C)OC(=O)NCCCC(=O)NCCc1ccccc1 | > 1 | > 50 | > 50 | > 50 | > 50 | > 50 | > 50 | 82
7 | CCOC(=O)NCCCC(=O)NCCC(C)C | > 1 | > 50 | > 50 | > 50 | > 50 | > 50 | > 50 | 88
8 | CCNC(=O)NCCCC(=O)NCCc1ccccc1 | > 1 | > 50 | > 50 | > 50 | > 50 | > 50 | > 50 | 106
9 | CCOC(=O)NCCCC(=O)NCCNC(=O)OC(C)(C)C | > 1 | > 50 | > 50 | > 50 | > 50 | > 50 | > 50 | 95
10 | CCOC(=O)NCC(=O)NCCCCc1ccccc1 | > 1 | > 50 | > 50 | > 50 | > 50 | > 50 | > 50 | 81
11 | CCOC(=O)NCCCCCC(=O)NCCc1ccccc1 | > 1 | > 50 | > 50 | > 50 | > 50 | > 50 | > 50 | 98
12 | O=C(CCCNC(=O)OCCF)NCCc1ccccc1 | > 1 | > 50 | > 50 | > 50 | > 50 | > 50 | > 50 | 92
13 | CCOC(=O)NCCC(=O)NCCCCc1ccccc1 | > 1 | > 50 | > 50 | > 50 | > 50 | > 50 | > 50 | 83
14 | O=C(CCCNC(=S)N1CCCC1=O)NCCc1ccccc1 | > 1 | > 50 | > 50 | > 50 | > 50 | > 50 | > 50 | 94
15 | CCCC(=O)NCCCC(=O)NCCc1ccccc1 | > 1 | > 50 | > 50 | > 50 | > 50 | > 50 | > 50 | 101
